# Bioassay records from PubChem.
# An excerpt weighted towards active compounds, which were near 1.9% of everything screened.
# CHRM5 agonist: human M5 muscarinic receptor agonists, primary screen, CHO-K1 cells, Fluo-8 calcium fluorescence; activation, % at 3 µM; Muscarinic acetylcholine receptor M5 (Homo sapiens), P08912; 0.19% of 360,000 active; CHO-K1 hM5 cells; 0% DMSO wells, 100% maximal acetylcholine response;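 active = activation above the run's mean over test compounds plus 3 SD, cut at about 23% in these data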;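 also: signal is peak over basal fluorescence ratio across the kinetic read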
# M4 PAM: human M4 muscarinic receptor positive allosteric modulators, primary screen, CHO-K1 cells, Fluo-8 calcium fluorescence. 0.4% of 360,000 active. activation, % at 3 µM. CHO-K1 hM4/Gqi5, ACh EC20; 0% = ACh EC20, 100% = maximal ACh. AID 624126, 2012;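 active = activation above its plate's cutoff, the mean activation of sample wells plus 3 SD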
# Target sequence (P08173 whole entry, looked up): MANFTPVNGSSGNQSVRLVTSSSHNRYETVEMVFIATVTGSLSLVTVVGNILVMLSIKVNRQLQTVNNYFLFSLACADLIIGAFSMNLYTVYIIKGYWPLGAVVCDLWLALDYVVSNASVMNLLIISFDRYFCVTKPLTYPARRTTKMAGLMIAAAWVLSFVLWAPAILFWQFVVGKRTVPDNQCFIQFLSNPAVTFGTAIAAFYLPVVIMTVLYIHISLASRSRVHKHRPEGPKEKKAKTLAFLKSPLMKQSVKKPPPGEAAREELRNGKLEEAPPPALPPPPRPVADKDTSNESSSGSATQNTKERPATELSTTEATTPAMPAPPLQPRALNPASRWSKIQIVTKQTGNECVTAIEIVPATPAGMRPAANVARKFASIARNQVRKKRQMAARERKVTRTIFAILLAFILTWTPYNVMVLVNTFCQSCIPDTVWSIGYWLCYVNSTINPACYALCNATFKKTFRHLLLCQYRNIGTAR
# M4 antag: human M4 muscarinic receptor antagonists, primary screen, CHO cells, Fluo-8 calcium fluorescence; Muscarinic acetylcholine receptor M4 (Homo sapiens), P08173; CHO-hM4 cells, ACh EC80; inhibition, % at 3 µM; 0.73% of 360,000 active;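 active = inhibition above its plate's cutoff, the mean inhibition of sample wells plus 3 SD, cut at about 27% in these data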;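 also: 0% = acetylcholine EC80 with DMSO and 100% = DMSO without agonist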
# M5 PAM: human M5 muscarinic receptor positive allosteric modulators, primary screen, CHO-K1 cells, Fluo-8 calcium fluorescence; Muscarinic acetylcholine receptor M5 (Homo sapiens), P08912; CHO-K1 hM5, ACh EC20 PAM; 0% = ACh EC20, 100% = ACh EC100; activation, % at 3 µM; 0.3% of 360,000 active; AID 624038, 2012;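 active = activation above the run cutoff, the mean activation of all test compounds plus 3 SD, cut at about 18% in these data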
#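 Assay system: CHO-K1 hM5 cells / Incubation: Fluo-8 loading 80 min at 37 °C plus 30 min room temperature / Technique: Fluo-8 calcium dye fluorescence, kinetic read / Repeats: single replicate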
# CHRM4 agonist: human M4 muscarinic receptor agonists, primary screen, CHO-K1 cells, Fluo-8 calcium fluorescence | CHO-K1 hM4/Gqi5; vehicle 0%, full acetylcholine response 100% | activation, % at 3 µM | 0.14% of 360,000 active;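 active = activation above the run mean over all test wells plus 3 SD, cut at about 32% in these data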;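 also: peak over basal fluorescence ratio per well then scaled between controls; 0% = DMSO wells and 100% = acetylcholine at EC100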
# CHRM5 antagonist: human M5 muscarinic receptor antagonists, primary screen, CHO cells, Fluo-8 calcium fluorescence | Muscarinic acetylcholine receptor M5 (Homo sapiens), P08912 | CHO-hM5 cells, ACh EC80 | inhibition, % at 3 µM | 0.59% of 360,000 active | AID 624040, 2012;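 active = inhibition above a per-plate cutoff, the mean of that plate's test compounds plus 3 SD, cut at about 27% in these data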;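 also: 0% = acetylcholine EC80 with DMSO and 100% = DMSO without agonist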
# * = called active by the depositor.
SMILES,CHRM5 agonist,M4 PAM,M4 antag,M5 PAM,CHRM4 agonist,CHRM5 antagonist
Cn1c(=O)c(C(=O)CCl)c(N)n(CC2CC2)c1=O,4.1,7.8,-16.8,12.9,3.9,-5.6
CC(C)N(C(=O)C1CC(=O)OC12CCCCC2)C(C)C (stereo not drawn),-0.9,20.9,29.5*,9.7,1.4,4.6
CCCCN(C(=O)CSc1nnc(-c2ccc(Cl)cc2)o1)c1c(N)n(CC(C)C)c(=O)[nH]c1=O,1.9,5.9,1.1,10.4,0.4,0.2
CC1(c2ccc(Cl)cc2)NC(=O)N(CC(=O)N2CCc3ccccc32)C1=O (stereo not drawn),40.0*,-1.0,-6.8,-3.3,37.5*,6.7
CN1CCc2cccc3c2C1Cc1ccc(O)c(O)c1-3 (stereo not drawn),35.7*,-7.6,4.5,-7.4,3.0,4.1
CCC(C)N1CNc2c(c(=O)[nH]c(=S)n2-c2cccc(C)c2)C1 (stereo not drawn),9.1,15.0,-8.3,22.8*,3.5,35.3*
CCCCNC(=O)c1sc(=S)n2c1[nH]c(=O)c1ccc(C(=O)NCCc3ccc(OC)c(OC)c3)cc12,2.1,15.4,3.7,24.6*,-0.4,-27.3
O=C(Nc1ccc2c(c1)OCO2)Nc1ccccc1F,-2.8,4.5,-7.3,-2.2,3.3,5.6
Cc1ccc(N(Cc2cc(=O)[nH]c3ccccc23)C(=O)C(C)C)c(C)c1,0.4,-10.6,46.0*,-0.2,-0.6,6.2
O=C(CCNS(=O)(=O)c1ccccc1)N1CCCCCC1,-2.3,28.2*,-4.1,5.6,1.4,-8.5
CCn1c(SCC(=O)N(Cc2ccccc2)C2CCS(=O)(=O)C2)nc2ccccc2c1=O (stereo not drawn),0.2,30.6*,-5.7,1.1,-0.6,-1.9
FC(F)(F)COc1ccc(-n2ccnc2)nn1,2.8,-3.4,-9.9,-10.6,5.7,6.5
COC(=O)c1c(NC(=S)NC(=O)c2ccco2)sc2c1CCCC2,1.4,32.6*,-1.5,1.5,0.1,0.0
S=C(Nc1ccc(Cl)cc1)NC1CC2CCCC(C1)N2C1CCCC1 (stereo not drawn),-2.5,3.6,2.5,-3.7,2.4,-1.0
O=C(N/N=C/c1cn(-c2cccs2)nc1-c1ccccc1)c1ccccc1Br,1.8,-5.2,9.7,-6.0,4.3,-6.4
Cc1ccc(-c2nc3sc4c(c3c(=O)n2N)CC(C)(C)OC4)cc1,0.2,5.7,-1.0,2.7,0.5,-0.7
COc1ccc(N2CCN(C(=O)C(C)(C)Oc3ccc(Cl)cc3)CC2)cc1,1.2,1.9,-5.2,-8.1,2.7,6.4
CCOC(=O)c1cnc(SCCc2ccccc2)nc1N,-4.8,34.8*,2.1,3.4,-2.9,-6.7
CCOc1ccccc1NC(=O)C1CCCN(C(=O)NCc2ccccc2)C1 (stereo not drawn),0.4,5.1,3.7,5.0,0.5,-7.0
NC(=S)NNC(=O)C12CC3CC(CC(C3)C1)C2,6.4,-9.2,9.7,1.0,42.2*,5.3
CC1CCN(CCOc2ccc(C(=O)c3ccccc3)cc2)CC1,-20.1,-16.5,42.8*,-4.5,0.5,7.2
Cc1cccc(-n2c(O)cnc2Nc2nc(C)cc(C)n2)c1,0.4,-8.3,4.8,-12.3,16.7,27.1*
CSc1nsc(SC)c1C(=O)Nc1ccc(C(C)(C)C)cc1,-11.1,-12.2,3.4,-9.6,-0.7,4.4
CN(C)c1c(F)cc(C(=O)NCc2ccccc2)cc1F,-1.7,6.4,-6.3,-1.4,0.8,6.5
CN(c1ccccc1)S(=O)(=O)c1cccc(NC(=O)CSc2nncs2)c1,8.2,-23.7,27.1*,-17.1,14.8,24.9
SMILES,CHRM5 agonist,M4 PAM,M4 antag,M5 PAM,CHRM4 agonist,CHRM5 antagonist
Fc1ccc(NC(=S)NC2CCN(Cc3ccccc3)CC2)cc1,-1.6,-9.3,0.8,-4.6,5.8,-1.8
CC(C(=O)Nc1ccc(Cl)cc1)N1C(=O)NC2(CCCC2)C1=O (stereo not drawn),-2.6,2.7,5.3,-2.1,0.9,4.1
O=C(CCc1ccccc1)NC(NC(=S)Nc1ccc(Br)cc1)C(Cl)(Cl)Cl (stereo not drawn),8.3,-5.3,9.6,-18.5,17.2,25.1
O=C(CCN1CCN2CCCC2C1)N1c2ccccc2Sc2ccc(Cl)cc21 (stereo not drawn),-6.9,-18.0,16.1,-10.0,1.3,10.6
CN(C)c1ccc(/C=C(/C#N)C(=O)Nc2nc3c(s2)CCN(Cc2ccccc2)C3)cc1,48.8*,-4.7,8.8,-27.6,13.7,24.3
Cc1cc(C)c(C)c(S(=O)(=O)N2CCC(C(=O)N3CC(C)CC(C)C3)CC2)c1C (stereo not drawn),-3.9,19.8*,-4.8,-5.5,-0.2,6.5
O=C1CCCCN1CCCC(=O)N1CCCC(Nc2ccccc2)C1 (stereo not drawn),8.4,4.6,3.0,27.3*,0.5,2.9
CN1C(=O)CSC1=Nc1cccc(C(=O)O)c1,-3.5,0.1,3.8,2.5,1.6,6.0
Cc1ccc(CCNC(=O)CCn2ccc3cc(S(=O)(=O)N4CCCC4)ccc32)cc1,-2.2,-3.1,-2.0,3.1,0.8,2.0
COc1cc2ncnc(NCc3ccccc3)c2cc1OC,-3.5,2.0,-0.4,-4.0,1.8,11.5
COc1ccc(-c2cc(C(=O)Nc3cc(C)nn3-c3ccccc3)no2)cc1,0.7,17.9*,-1.8,-4.5,-0.3,-0.6
O=C(Nc1cc(=O)[nH]c2ncnn12)c1ccco1,0.3,5.5,14.4,0.0,-0.3,0.9
CCOC(=O)/C(=C\c1ccccc1)C(=O)c1cc(C(C)=O)c(Nc2ccccc2)s1,-1.0,1.7,-3.3,-4.1,1.1,6.1
C[C@H]1CN([C@@H](C)CO)C(=O)c2cccc(NC(=O)Nc3ccc(C(F)(F)F)cc3)c2O[C@H]1CN(C)C,2.1,16.5,-0.8,20.5*,0.5,-5.0
CC(O)(c1ccccc1)c1nc(-c2ccccc2)cs1 (stereo not drawn),-0.9,4.8,-14.5,-2.5,0.6,2.2
CN(c1ccccc1)S(=O)(=O)c1cccc(NC(=O)c2cccc(C#N)c2)c1,5.9,-12.1,8.5,-16.4,20.1,32.9*
CCCCSc1ncc(C(=O)OCC)c(N)n1,-6.3,-5.3,1.3,0.4,-0.6,-3.1
CCc1cccc(NC(=O)C2CCN(S(=O)(=O)c3ccc4c(c3)NC(=O)CO4)CC2)c1,-0.7,-0.7,-3.3,1.3,2.8,10.8
